These results are taken from ChEMBL document CHEMBL1135503, “Lepadins D-F: antiplasmodial and antitrypanosomal decahydroquinoline derivatives from the tropical marine tunicate Didemnum sp” (J Med Chem, 2002).

Assay [1] relates to Plasmodium falciparum. Put plainly: Antiplasmodial activity against Plasmodium falciparum NF54. The assay is classed as functional, organism-based. Summed up: (§1)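 P. falciparum (NF54 chloroquine-sensitive, K1 chloroquine-resistant) cultured in vitro in human A+ erythrocytes with Albumax. Readout is inhibition of parasite-specific [3H]hypoxanthine incorporation. IC50 in µg/mL taken from logarithmic dose–response curves.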

In assay [2] the test system is Trypanosoma brucei rhodesiense. Put plainly: 50% antitrypanosomal activity against Trypanosoma rhodesiense. Format: functional, organism-based. In outline:
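T. brucei rhodesiense grown axenically in culture medium supplemented with horse serum. IC50 in µg/mL.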

Assay [3] has as its system Plasmodium falciparum. Put plainly: Antiplasmodial activity against Plasmodium falciparum K1. The assay is classed as functional, organism-based. Summed up:
as §1

Assay [4] relates to Trypanosoma cruzi. Put plainly: 50% antitrypanosomal activity against Trypanosoma cruzi. Format: functional, organism-based. Summed up: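 Tulahuen strain of T. cruzi expressing E. coli β-galactosidase, grown as intracellular amastigotes in mammalian fibroblasts with drug for 5 days. Viability read colorimetrically from β-galactosidase turnover of chlorophenol red β-D-galactopyranoside, quantified on an ELISA reader. IC50 in µg/mL.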

Assay [5] concerns L6. Put plainly: Cytotoxic effect in rat skeletal muscle myoblast L6 cells. The assay is classed as functional, cell-based. In outline: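 Rat L6 skeletal muscle myoblast cells. IC50 in µg/mL.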
The target of assay [6] is Tyrosine-protein kinase Lck (Homo sapiens) (UniProt P06239). Put plainly: Inhibition of p56 Lck tyrosine kinase at 200 ug/mL (inactive).
Tyrosine-protein kinase Lck (Homo sapiens), sequence (P06239 2-509 limits assumed): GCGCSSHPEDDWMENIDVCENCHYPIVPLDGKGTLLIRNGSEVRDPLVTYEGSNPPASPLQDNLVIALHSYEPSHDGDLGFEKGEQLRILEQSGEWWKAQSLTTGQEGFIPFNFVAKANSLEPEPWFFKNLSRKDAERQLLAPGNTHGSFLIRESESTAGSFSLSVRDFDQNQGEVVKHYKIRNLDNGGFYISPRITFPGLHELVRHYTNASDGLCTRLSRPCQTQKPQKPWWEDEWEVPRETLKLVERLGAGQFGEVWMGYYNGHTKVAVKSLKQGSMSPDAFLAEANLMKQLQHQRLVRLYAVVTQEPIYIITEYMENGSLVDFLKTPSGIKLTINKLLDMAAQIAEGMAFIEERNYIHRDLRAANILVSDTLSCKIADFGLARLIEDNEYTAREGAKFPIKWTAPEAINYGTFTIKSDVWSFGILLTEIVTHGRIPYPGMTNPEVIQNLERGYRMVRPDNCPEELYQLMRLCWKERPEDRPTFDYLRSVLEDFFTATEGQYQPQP
Assay [7] concerns Microbotryum violaceum. Put plainly: Zone of inhibition from the edge of a circular filter disk impregnated with test substance, against Ustilago violacea (antifungal activity); NA means inactive. The assay is classed as functional, organism-based. In outline: (§2)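 Agar diffusion assay. Filter disks loaded with 0.02 mg sample each. Zone of inhibition measured in mm from the disk edge against the fungi Eurotium repens or Ustilago violacea (Microbotryum violaceum).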

Assay [8] deals with Aspergillus pseudoglaucus. Put plainly: Zone of inhibition from the edge of a circular filter disk impregnated with test substance, against Eurotium repens (antifungal activity); NA means inactive. Format: functional, organism-based. Summed up: as §2
[9] abbreviates: Plasmodium falciparum, read-out: IC50.
[10] abbreviates: Trypanosoma brucei, read-out: IC50.
Where [11] appears, read: Trypanosoma cruzi, read-out: IC50.

In brackets after ≈: the same amount, converted by molar mass. Activity calls are given as the source filed them. The calls are words filed in the database; no cut-off is given here.

A word on the IC50: it is the concentration at which inhibition is half-maximal.

Consider `CCCCC/C=C/C(=O)O[C@H]1C[C@@H]2[C@H](CCCCC(O)CCC)CCC[C@@H]2N(C(=O)c2ccc(Br)cc2)[C@@H]1C` (stereo partly specified), for which the IC50 in assay [1] (setting [9]) is 0.4 µg/mL (≈ 0.662 µM); in assay [2] (setting [10]) it was 36.9 µg/mL (≈ 60.9 µM); in assay [3] (setting [9]), 0.5 µg/mL (≈ 0.827 µM).
On to `CCCC(O)CCCC[C@@H]1CCC[C@@H]2N[C@H](C)[C@@H](O)C[C@H]12` (stereo in doubt; 1) [listing 1 of 2 here], for which the IC50 in assay [1] (setting [9]) is 10 µg/mL (≈ 33.6 µM); in assay [4] (setting [11]) it was 37.2 µg/mL (≈ 125 µM); in assay [5] it was more than 30 µg/mL; in assay [2], 5.6 µg/mL (≈ 18.8 µM); in assay [3] (setting [9]), 6.1 µg/mL (≈ 20.5 µM).
As to `CCCC(O)CCCC[C@@H]1CCC[C@@H]2N[C@H](C)[C@@H](O)C[C@H]12` (stereo in doubt; 1) [listing 2 of 2 here], in assay [6], the NA result was “inactive”.
On to `CCCC(O)CCCC[C@@H]1CCC[C@@H]2N[C@H](C)[C@@H](O)C[C@H]12` (stereo in doubt; 2) [listing 1 of 2 here], for which the 50% inhibitory concentration (IC50) in assay [1] is 10 µg/mL (≈ 33.6 µM); in assay [4] it was 37.3 µg/mL (≈ 125 µM); in assay [5], more than 30 µg/mL; in assay [2], 1.97 µg/mL (≈ 6.62 µM); in assay [3], 4 µg/mL (≈ 13.4 µM).
As to `CCCC(O)CCCC[C@@H]1CCC[C@@H]2N[C@H](C)[C@@H](O)C[C@H]12` (stereo in doubt; 2) [listing 2 of 2 here], the NA result in assay [7], in assay [8] and in assay [6] was “inactive” each time.
On to `C[C@@H]1CC[C@H]2[C@@H](C)C(=O)O[C@@H]3O[C@@]4(C)CC[C@@H]1[C@]32OO4` [ARTEMISININ], for which the IC50 in assay [1] (setting [9]) stood at 0.003 µg/mL (≈ 0.0106 µM); in assay [3] (setting [9]) it was 0.001 µg/mL (≈ 0.00354 µM).
For the molecule `CCCCC/C=C/C(=O)O[C@H]1C[C@@H]2[C@H](CCCCC(O)CCC)CCC[C@@H]2N[C@@H]1C` (stereo partly specified) [LEPADIN E], the IC50 in assay [1] (setting [9]) stood at 0.9 µg/mL (≈ 2.13 µM); in assay [4] (setting [11]) it was 2.2 µg/mL (≈ 5.22 µM); in assay [5], 16.2 µg/mL (≈ 38.4 µM); in assay [2] (setting [10]), 0.38 µg/mL (≈ 0.901 µM); in assay [3] (setting [9]) it was 0.4 µg/mL (≈ 0.949 µM).
On the same counts, the results for `CCCCC/C=C/C(=O)O[C@H]1C[C@@H]2[C@H](CCCCC(O)CCC)CCC[C@@H]2N[C@H]1C` (stereo partly specified) [LEPADIN F] are 0.3 µg/mL (≈ 0.711 µM), 2.6 µg/mL (≈ 6.17 µM), 18.3 µg/mL (≈ 43.4 µM), 0.23 µg/mL (≈ 0.545 µM) and 0.2 µg/mL (≈ 0.474 µM).
Consider `Nc1nc(N)nc(Nc2ccc([As]3SCC(CO)S3)cc2)n1` (stereo unspecified) [MELARSOPROL], for which the values for the IC50 in assay [4] (setting [11]) and in assay [2] (setting [10]) were 0.6 µg/mL and 0.0026 µg/mL, respectively.
